# Source: PubChem BioAssay
# Activity calls are given as the source filed them.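 The calls were made as follows, unless noted: active = viability loss from added drug above about 55%, and viability with drug at most 40%, in both replicates (limit read from the data, passing the limit was not always enough); inconclusive = both conditions met in only one replicate; inactive = neither replicate meets both conditions.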
# Tests used:
# [1] = Her2 expression decrease, cell viability multiplex – SKBR3 breast tumor cells, AlphaScreen, ATP viability, primary screen (AID 461;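 active = Her2 level under about 52% in both replicate screens, with viability over 70% of control, limit read from the data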;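 as to Her2 level: lower value means less Her2 protein in the cells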;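 as to viability: percent of carrier control wells set as 100% viability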); conditions: SKBR3 Her2 protein level, 18-24 h, measured here: SKBR3 viability, ATP luminescence, at 10 µM
# [2] = molecular target: Receptor tyrosine-protein kinase erbB-2 (Homo sapiens) (UniProt P04626); assay: as above; conditions: 18-24 h, at 10 µM, stronger effect = lower value
# Chain of Receptor tyrosine-protein kinase erbB-2 (Homo sapiens) (P04626 whole entry, looked up): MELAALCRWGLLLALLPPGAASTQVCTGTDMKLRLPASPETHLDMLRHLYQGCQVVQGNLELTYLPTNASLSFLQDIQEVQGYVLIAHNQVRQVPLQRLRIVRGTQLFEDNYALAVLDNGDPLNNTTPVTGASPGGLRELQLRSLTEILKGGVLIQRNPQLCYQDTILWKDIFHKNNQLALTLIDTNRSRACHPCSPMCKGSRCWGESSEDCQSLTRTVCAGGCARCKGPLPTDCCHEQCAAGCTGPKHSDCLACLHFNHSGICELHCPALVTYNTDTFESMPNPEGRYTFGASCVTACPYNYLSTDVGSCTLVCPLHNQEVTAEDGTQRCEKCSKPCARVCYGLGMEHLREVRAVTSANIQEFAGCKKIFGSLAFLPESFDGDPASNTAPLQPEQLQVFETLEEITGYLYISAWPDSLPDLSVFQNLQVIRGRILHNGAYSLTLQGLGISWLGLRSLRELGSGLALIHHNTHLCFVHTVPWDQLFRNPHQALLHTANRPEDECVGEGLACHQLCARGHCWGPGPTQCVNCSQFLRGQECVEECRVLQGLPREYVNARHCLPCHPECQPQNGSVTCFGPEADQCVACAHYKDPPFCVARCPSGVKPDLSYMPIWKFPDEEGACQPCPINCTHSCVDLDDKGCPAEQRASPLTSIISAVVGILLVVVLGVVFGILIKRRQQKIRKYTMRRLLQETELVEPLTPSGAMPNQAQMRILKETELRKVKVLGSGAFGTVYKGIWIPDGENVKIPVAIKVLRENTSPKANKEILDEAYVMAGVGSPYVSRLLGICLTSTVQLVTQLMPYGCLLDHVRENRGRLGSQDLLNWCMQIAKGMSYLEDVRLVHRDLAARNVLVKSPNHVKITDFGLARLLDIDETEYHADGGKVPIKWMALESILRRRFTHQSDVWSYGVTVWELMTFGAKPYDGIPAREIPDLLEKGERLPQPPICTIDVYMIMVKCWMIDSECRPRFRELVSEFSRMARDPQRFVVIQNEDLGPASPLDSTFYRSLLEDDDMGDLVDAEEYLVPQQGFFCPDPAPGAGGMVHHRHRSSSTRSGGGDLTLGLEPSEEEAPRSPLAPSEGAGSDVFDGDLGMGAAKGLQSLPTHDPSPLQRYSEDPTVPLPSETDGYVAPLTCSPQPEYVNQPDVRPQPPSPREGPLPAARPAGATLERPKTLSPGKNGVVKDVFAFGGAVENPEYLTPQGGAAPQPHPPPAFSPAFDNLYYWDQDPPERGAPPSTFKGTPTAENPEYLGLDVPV
# [3] = reduced viability of SK-BR-3 breast cancer cells – cell-based, 24 h, human, pilot screen (AID 572;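 active = viability at or below 10% of carrier control in both of two separate runs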;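 also: compound exposure lasted between 18 and 24 h rather than exactly 24 h; 100% = carrier-treated control wells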); conditions: SK-BR-3 viability, CellTiter-Glo luminescence, at 10 µM, stronger effect = lower value
# [4] = HUVEC growth inhibition – cell-based, human, primary screen (AID 575;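 active = viability at or below 30% in both replicate assays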;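 also: 100% = median of untreated cell wells with 0.1% DMSO on each plate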); conditions: HUVEC proliferation, CellTiter-Glo luminescence, 72 h; at 10 µM; stronger effect = lower value
# Outline: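 system = HUVEC primary cells | amount = 1250 cells/well | buffer or medium = supplemented EBM, 2% fetal bovine serum | dosing = single-point 10 µM, DMSO 0.1% final | times = 72 h compound incubation | detection = CTG luminescence | read-out = % viability relative to median vehicle-well signal on each plate | control set = vehicle and MePR control wells | format = collagen-coated 384-well format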
# [5] = H69AR cell proliferation blockers – human, duplicate replicates, primary screen (AID 580;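 active = viability at or under a set limit in both replicates, limit being median viability minus 3 SD, cut at about 48% in these data, passing the limit was not always enough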;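 also: 100% = mean luminescence of untreated wells and 0% = no signal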); conditions: H69AR lung tumor cells viability, ATP luminescence, 72 h; at 10 µM; stronger effect = lower value
# [6] = MRP1 drug-resistance reversers in H69AR cells – cell-based, doxorubicin co-treatment, pilot screen (AID 601); conditions: CellTiter-Glo, 72 h, at 10 µM; for differential viability (reversal): stronger effect = higher value
# [7] = yeast transport mutant growth inhibition pilot in 384-well plates, post-Golgi transport modulator project (AID 636; in the data active = inhibition above about 31%); conditions: absorbance 615 nm, about 18 h, stronger effect = higher value
# [8] = growth suppression of yeast trafficking mutant, preliminary HTS, modulators of trafficking downstream of Golgi apparatus project, 1536-format plate, OD 615 nm (AID 637; in the data active = inhibition above about 30%); conditions: yeast transport mutant growth, absorbance 615 nm, 18 h; stronger effect = higher value
# [9] = H69AR cells + 2 uM doxorubicin, measured here: viability with 2 uM doxorubicin, stronger effect = lower value
# [10] = H69AR cells, compound alone cytotoxicity
SMILES,viability [1],Her2 level [2],viability [3],viability [4],viability [5],differential viability (reversal) ([6]; H69AR cells + 2 uM doxorubicin),"viability [6, 9]","viability [6, 10]",inhibition [7],inhibition [8]
CCCC(=O)Nc1ccccc1NC(=O)CN(C)S(=O)(=O)c1ccc(C)cc1,97%,114% (inactive),97% (inactive),103% (inactive),98.9% (inactive),9.23% (inactive),89.6%,98.9%,-4.8% (inactive),-4.84% (inactive)
COc1cccc(C2CC(c3ccccc3)n3ncnc3N2)c1 (stereo not given),87%,112% (inactive),87% (inactive),93.5% (inactive),90.2% (inactive),10.2% (inactive),80%,90.2%,2.82% (inactive),3.67% (inactive)
Fc1cccc(-c2cc3nc4c(c(N5CCN(c6cnccn6)CC5)n3n2)CCCC4)c1,104%,78% (inactive),104% (inactive),86.9% (inactive),89.2% (inactive),5.59% (inactive),83.6%,89.2%,-5.58% (inactive),0.16% (inactive)
Nc1nc2n(n1)C(c1cccc(Cl)c1)CC(c1ccc(F)cc1)N2 (stereo not given),86.5%,97.5% (inactive),86.5% (inactive),106% (inactive),100% (inactive),-10.5% (inactive),111%,100%,-5.47% (inactive),-0.83% (inactive)
COc1ccc(N2CCN(C(=O)CCNS(=O)(=O)c3ccc(Br)s3)CC2)cc1,64%,91.5% (inactive),64% (inactive),80.1% (inactive),88.7% (inactive),-3.66% (inactive),92.3%,88.7%,-4.55% (inactive),6.72% (inactive)
COc1ccccc1NS(=O)(=O)c1ccc(OC)c(OC)c1,86%,85% (inactive),86% (inactive),91.6% (inactive),99.8% (inactive),-3.15% (inactive),103%,99.8%,-6.62% (inactive),6.56% (inactive)
COc1ccc2cc(CN(CCO)C(=O)c3ccc(Br)cc3)c(=O)[nH]c2c1,98%,81.5% (inactive),98% (inactive),90.2% (inactive),110% (inactive),19.2% (inactive),90.3%,110%,-4.93% (inactive),5.41% (inactive)
CC(=O)c1c(OCC(=O)O)ccc2c(C)cc(=O)oc12,136%,104% (inactive),136% (inactive),101% (inactive),91.8% (inactive),3.1% (inactive),88.7%,91.8%,-5.66% (inactive),6.07% (inactive)
Cc1nc2sc(C(c3cccc(F)c3)N3CCC(C)CC3)c(O)n2n1 (stereo not given),88%,77% (inactive),88% (inactive),101% (inactive),96.3% (inactive),9.65% (inactive),86.7%,96.3%,-6.71% (inactive),1.75% (inactive)
COc1ccc(NC(=O)CCNC(=O)Cn2ccc3ccccc3c2=O)c(OC)c1,101%,91% (inactive),101% (inactive),108% (inactive),103% (inactive),14.4% (inactive),88.1%,103%,-7.97% (inactive),7.17% (inactive)
O=C(CSc1nnc(SCc2ccc(Cl)cc2)s1)N1CCN(C(=O)c2ccco2)CC1,80.5%,93% (inactive),80.5% (inactive),70.3% (inactive),100% (inactive),10.9% (inactive),89.2%,100%,-8.36% (inactive),-5.56% (inactive)
CCCCC(CC)C(=O)Nc1ccccc1C#N (stereo not given),96%,95% (inactive),96% (inactive),98.6% (inactive),89.1% (inactive),8.93% (inactive),80.1%,89.1%,-4.34% (inactive),4.29% (inactive)
CCCCCC1CC(CC#CCN2CCOCC2)C(=O)O1 (stereo not given),86%,102% (inactive),86% (inactive),83.4% (inactive),93.8% (inactive),1.16% (inactive),92.6%,93.8%,-7.4% (inactive),-7.78% (inactive)
O=C(C1=C(O)C(=O)N(Cc2ccccc2)C1c1ccncc1)c1ccco1 (stereo not given),97.5%,111% (inactive),97.5% (inactive),109% (inactive),104% (inactive),3.21% (inactive),101%,104%,-0.26% (inactive),-5.33% (inactive)
CC(=O)NC1(C(F)(F)F)NC(=O)N(CC(C)C)C1=O (stereo not given),103%,109% (inactive),103% (inactive),91.1% (inactive),102% (inactive),18.8% (inactive),83.6%,102%,-2.3% (inactive),-0.66% (inactive)
COc1ccc(-n2cnnc2SCCC#N)cc1,106%,96.5% (inactive),106% (inactive),88.3% (inactive),106% (inactive),16.2% (inactive),89.5%,106%,-3.33% (inactive),3.71% (inactive)

SMILES,viability [1],Her2 level [2],viability [3],viability [4],viability [5],differential viability (reversal) ([6]; H69AR cells + 2 uM doxorubicin),"viability [6, 9]","viability [6, 10]",inhibition [7],inhibition [8]
O=C(c1ncc[nH]1)c1ccccc1C(=O)N1CCOCC1,118%,112% (inactive),118% (inactive),100% (inactive),90.3% (inactive),3.04% (inactive),87.3%,90.3%,-5.21% (inactive),1.75% (inactive)
COc1ccc(-c2nc(SC)n(S(=O)(=O)c3ccccc3)n2)cc1,80%,114% (inactive),80% (inactive),86.1% (inactive),98.1% (inactive),17.5% (inactive),80.6%,98.1%,1.73% (inactive),-10.8% (inactive)
CCCCC(=O)Nc1c(O)c2ccccc2[nH]c1=O,95.5%,107% (inactive),95.5% (inactive),108% (inactive),98.3% (inactive),-2.29% (inactive),101%,98.3%,-6.93% (inactive),-8.69% (inactive)
CN1C(=O)C(O)(CC(=O)c2ccc3c(c2)OCO3)c2ccccc21 (stereo not given),99.5%,90.5% (inactive),99.5% (inactive),84.7% (inactive),82.5% (inactive),9.22% (inactive),73.3%,82.5%,0.52% (inactive),-0.83% (inactive)
CCOc1ccc2oc(-c3ccccc3)c(C(=O)N3CCN(CCO)CC3)c2c1,97.5%,83% (inactive),97.5% (inactive),74.3% (inactive),72.9% (inactive),3.36% (inactive),69.6%,72.9%,-4.42% (inactive),0% (inactive)
CC1(C)CC(=O)C(C=NCc2ccc3c(c2)OCO3)=C(O)C1,104%,95.5% (inactive),104% (inactive),96.6% (inactive),91.3% (inactive),5% (inactive),86.3%,91.3%,0.65% (inactive),-4.92% (inactive)
N#C[C@@H]1[C@@H]2C(=O)N(c3ccc4c(c3)OCCO4)C(=O)[C@@H]2C2c3ccccc3C=CN21 (stereo not given in full),84.5%,72% (inactive),84.5% (inactive),95.8% (inactive),92.8% (inactive),-0.82% (inactive),93.6%,92.8%,-0.53% (inactive),-5.48% (inactive)
CC(=O)CCc1ccc(OCCCCn2cncn2)cc1,113%,105% (inactive),113% (inactive),98.2% (inactive),92.9% (inactive),3.28% (inactive),89.6%,92.9%,-4.94% (inactive),1.59% (inactive)
COc1cccc(C(=O)Nc2ccc(NC(C)=O)cn2)c1,98%,76% (inactive),98% (inactive),92.4% (inactive),106% (inactive),12.5% (inactive),93.2%,106%,-5.27% (inactive),-4.92% (inactive)
CCOC(=O)N1CCN(Cc2ccccc2F)CC1,102%,81% (inactive),102% (inactive),98.1% (inactive),85% (inactive),-2.15% (inactive),87.2%,85%,-7.33% (inactive),2.3% (inactive)
Cc1nnc(SC(=O)N2c3ccccc3Sc3ccccc32)s1,114%,6.5% (active),114% (inactive),13.2% (active),1.79% (active),0.105% (inactive),1.69%,1.79%,54% (active),8.67% (inactive)
O=C(NCc1ccco1)c1c2c(nc3ccccc13)CCC2,108%,80% (inactive),108% (inactive),82.4% (inactive),80.7% (inactive),3.16% (inactive),77.5%,80.7%,-6.4% (inactive),3.23% (inactive)
Cc1cccc(C)c1NC(=O)c1cc(S(=O)(=O)N2CCOCC2)ccc1F,88.5%,78.5% (inactive),88.5% (inactive),102% (inactive),89.9% (inactive),0.745% (inactive),89.2%,89.9%,-5.53% (inactive),-9.17% (inactive)
COC(=O)c1cc(=O)n2c(-c3ccc(OC)cc3)csc2n1,110%,97.5% (inactive),110% (inactive),96.2% (inactive),92.6% (inactive),10.6% (inactive),82.1%,92.6%,-4.8% (inactive),-0.16% (inactive)
COc1ccccc1OC(=O)c1ccc(SC)cc1OC,83%,88% (inactive),83% (inactive),98.4% (inactive),94.1% (inactive),2.65% (inactive),91.4%,94.1%,1.05% (inactive),-5.97% (inactive)
C=CCNC(=O)CNS(=O)(=O)c1ccc(F)cc1,87%,95.5% (inactive),87% (inactive),92.5% (inactive),95.4% (inactive),1.88% (inactive),93.6%,95.4%,-1.45% (inactive),0% (inactive)
